Series [1] deals with T1, Oxysterols receptor LXR-beta (Homo sapiens, UniProt P55055).
T1 sequence (P55055 whole entry): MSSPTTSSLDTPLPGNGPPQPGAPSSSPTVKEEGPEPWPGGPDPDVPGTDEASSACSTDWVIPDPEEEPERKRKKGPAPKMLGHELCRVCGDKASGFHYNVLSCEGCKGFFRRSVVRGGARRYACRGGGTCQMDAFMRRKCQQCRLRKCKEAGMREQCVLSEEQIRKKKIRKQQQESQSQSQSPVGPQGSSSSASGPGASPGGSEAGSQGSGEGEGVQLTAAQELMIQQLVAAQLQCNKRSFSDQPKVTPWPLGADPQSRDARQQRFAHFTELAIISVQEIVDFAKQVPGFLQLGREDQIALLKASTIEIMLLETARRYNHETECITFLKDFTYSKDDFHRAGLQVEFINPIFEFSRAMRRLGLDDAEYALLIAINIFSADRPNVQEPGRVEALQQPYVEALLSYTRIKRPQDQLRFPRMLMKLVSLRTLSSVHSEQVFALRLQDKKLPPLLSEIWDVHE
In words: Agonist activity at LXR-beta in human HeLa cells assessed as induction of ABCA1 by beta-galactosidase/luciferase reporter gene assay. Format: cell-based. The method, boiled down: (§1)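 HeLa cells carrying endogenous LXRα and LXRβ receptors, transfected with an ABCA1 LXREx3 reporter construct; agonist-driven reporter induction measured.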
On the technique in general: A reporter such as luciferase makes a cellular process visible.

In series [2] the target is T1, Oxysterols receptor LXR-beta. In words: Agonist activity at human LXR-beta expressed in African green monkey CV1 cells measured after 18 to 20 hrs by luciferase reporter gene assay. Type of series: cell-based, CV-1.
The target in series [3] is T2, Oxysterols receptor LXR-alpha (Homo sapiens, UniProt Q13133).
T2 sequence (Q13133 whole entry): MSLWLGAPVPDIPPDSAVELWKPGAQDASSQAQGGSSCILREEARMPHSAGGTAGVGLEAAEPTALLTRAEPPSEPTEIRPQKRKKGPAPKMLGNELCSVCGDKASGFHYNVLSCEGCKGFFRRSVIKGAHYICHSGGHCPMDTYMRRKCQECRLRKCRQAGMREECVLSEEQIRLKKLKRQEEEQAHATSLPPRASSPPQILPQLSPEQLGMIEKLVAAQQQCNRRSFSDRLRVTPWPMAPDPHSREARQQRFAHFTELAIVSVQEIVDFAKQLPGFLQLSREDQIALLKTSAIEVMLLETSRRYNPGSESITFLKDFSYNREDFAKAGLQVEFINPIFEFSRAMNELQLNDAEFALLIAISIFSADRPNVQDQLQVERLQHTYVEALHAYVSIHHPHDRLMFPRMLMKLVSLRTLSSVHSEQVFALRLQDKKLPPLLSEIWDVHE
In words: Agonist activity at human LXR-alpha expressed in African green monkey CV1 cells measured after 18 to 20 hrs by luciferase reporter gene assay relative to pan agonist 1-(2,4-difluorobenzyl)-2-oxo-6-(4-phenoxyphenyl)-4-(trifluoromethyl)-1,2-dihydropyridine-3-carbonitrile. Type of series: cell-based. Conditions: CV-1, human; read-out: Efficacy.

Series [4] has as its target T3, Oxysterols receptor LXR-beta (Homo sapiens) (UniProt P55055).
T3 sequence (whole entry): T1 sequence (P55055 whole entry)
In words: Agonist activity at LXR-beta in human HeLa cells assessed as induction of ABCA1 by beta-galactosidase/luciferase reporter gene assay relative to control. Type of series: cell-based. The method, boiled down:
as §1

The target in series [5] is T3, Oxysterols receptor LXR-beta (Homo sapiens). In words: Agonist activity at human LXR-beta expressed in African green monkey CV1 cells measured after 18 to 20 hrs by luciferase reporter gene assay relative to pan agonist 1-(2,4-difluorobenzyl)-2-oxo-6-(4-phenoxyphenyl)-4-(trifluoromethyl)-1,2-dihydropyridine-3-carbonitrile. Format: cell-based. The note with it: CV-1.

Series [6] deals with Retinoic acid receptor RXR-alpha/oxysterols receptor LXR-beta (Homo sapiens, UniProt P55055). In words: Displacement of [3H]-24,25-epoxycholesterol from human LXRbeta/RXRalpha expressed in baculovirus infected Sf9 cells by scintillation proximity analysis. The method, boiled down:
(§2)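 Binding affinity measured using full-length LXRα–RXRα and LXRβ–RXRα heterodimers.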
A general note: Loss of bound radioactivity is the signal in a displacement assay; it reports binding, not function.

In series [7] the target is T3, Oxysterols receptor LXR-beta (Homo sapiens). In words: Agonist activity at LXR-beta in human whole blood assessed as ABCA1 gene induction by measuring ABCA1 mRNA level after 4 hrs by SYBR-Green dye-based Q-PCR analysis relative to pan agonist 2-(4-(5-(5-cyano-1-(2,4-difluorobenzyl)-6-oxo-4-(trifluoromethyl)-1,6-dihydropyridin-2-yl)thiophen-2-yl)-3-methylphenyl)acetic acid. Format: tissue-based.

Series [8] concerns the target T2, Oxysterols receptor LXR-alpha. In words: Agonist activity at human LXR-alpha expressed in African green monkey CV1 cells measured after 18 to 20 hrs by luciferase reporter gene assay. Type of series: cell-based, CV-1.
For series [9], the target named is T1, Oxysterols receptor LXR-beta. In words: Agonist activity at LXR-beta in human whole blood assessed as ABCA1 gene induction by measuring ABCA1 mRNA level after 4 hrs by SYBR-Green dye-based Q-PCR analysis. Type of series: tissue-based.
Series [10] concerns the target Retinoic acid receptor RXR-alpha/oxysterols receptor LXR-alpha (Homo sapiens, UniProt Q13133). In words: Displacement of [3H]-24,25-epoxycholesterol from human LXRalpha/RXRalpha expressed in baculovirus infected Sf9 cells by scintillation proximity analysis. In outline: as §2
A further series has as its target Albumin (Homo sapiens, UniProt P02768). In words: Binding affinity to human serum albumin at 1 uM measured after 4 hrs by equilibrium dialysis method relative to control. Format: ADME. The note with it: isolated protein, 4 h, 1 µM.
Series [11] deals with Alpha-1-acid glycoprotein 1 (Homo sapiens, UniProt P02763). In words: Binding affinity to human alpha-1-AGP at 1 uM measured after 4 hrs by equilibrium dialysis method relative to control. Type of series: ADME. Conditions: for PB: isolated protein, 4 h, 1 µM. Background: In equilibrium dialysis free small molecules cross a membrane that holds back macromolecules.
Sequence of Alpha-1-acid glycoprotein 1 (P02763 whole entry): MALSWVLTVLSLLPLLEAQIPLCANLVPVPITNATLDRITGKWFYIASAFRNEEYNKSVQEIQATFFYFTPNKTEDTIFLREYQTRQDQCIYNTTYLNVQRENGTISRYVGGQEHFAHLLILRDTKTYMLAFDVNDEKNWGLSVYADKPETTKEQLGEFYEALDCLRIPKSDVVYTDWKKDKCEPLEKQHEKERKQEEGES
Series [12] can be described thus: Half life in cynomolgus monkey at 0.2 mg/kg, iv administered as cassette dose by LC/MS/MS analysis. The note with it: in vivo. Format: ADME, organism-based, Macaca fascicularis.
Series [13] in a line: Clearance in cynomolgus monkey at 0.2 mg/kg, iv administered as cassette dose by LC/MS/MS analysis. The note with it: in vivo. Type of series: ADME, organism-based, Macaca fascicularis.

SMILES strings stand for the structures.

Sequence of Retinoic acid receptor RXR-alpha/oxysterols receptor LXR-beta (P19793 whole entry, one chain of several): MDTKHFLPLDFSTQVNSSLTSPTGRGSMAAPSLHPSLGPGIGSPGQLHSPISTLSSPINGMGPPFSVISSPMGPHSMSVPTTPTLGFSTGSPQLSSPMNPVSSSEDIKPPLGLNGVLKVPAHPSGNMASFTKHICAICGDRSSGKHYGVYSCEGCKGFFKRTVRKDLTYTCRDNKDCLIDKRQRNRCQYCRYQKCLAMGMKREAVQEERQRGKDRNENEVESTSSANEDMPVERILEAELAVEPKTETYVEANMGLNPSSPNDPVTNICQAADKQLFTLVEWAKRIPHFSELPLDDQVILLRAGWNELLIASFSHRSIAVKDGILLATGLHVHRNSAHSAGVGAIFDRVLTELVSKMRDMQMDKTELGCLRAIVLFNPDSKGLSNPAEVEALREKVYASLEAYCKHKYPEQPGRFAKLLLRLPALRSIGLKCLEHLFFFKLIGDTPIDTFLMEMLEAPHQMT
Sequence of Retinoic acid receptor RXR-alpha/oxysterols receptor LXR-alpha (P19793 whole entry, one chain of several): as above
Sequence of Albumin (P02768 whole entry): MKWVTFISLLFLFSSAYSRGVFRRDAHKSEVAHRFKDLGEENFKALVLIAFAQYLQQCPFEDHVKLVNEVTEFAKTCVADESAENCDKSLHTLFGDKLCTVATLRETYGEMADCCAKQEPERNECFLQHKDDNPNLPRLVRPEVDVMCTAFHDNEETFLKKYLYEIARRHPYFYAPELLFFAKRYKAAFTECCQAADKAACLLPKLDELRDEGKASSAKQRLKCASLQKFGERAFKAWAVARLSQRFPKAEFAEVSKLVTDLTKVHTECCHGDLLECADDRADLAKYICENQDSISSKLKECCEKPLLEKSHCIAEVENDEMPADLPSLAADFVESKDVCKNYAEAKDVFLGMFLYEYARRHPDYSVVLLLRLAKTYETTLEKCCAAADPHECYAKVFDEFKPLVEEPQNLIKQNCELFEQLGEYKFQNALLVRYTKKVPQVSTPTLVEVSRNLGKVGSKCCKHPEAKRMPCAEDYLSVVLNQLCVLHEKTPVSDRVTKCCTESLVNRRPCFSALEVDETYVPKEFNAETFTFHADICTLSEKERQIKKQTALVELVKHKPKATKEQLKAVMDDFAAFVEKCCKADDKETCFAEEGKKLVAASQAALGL

By EC50 is commonly meant the midpoint of the concentration-response curve. Broadly, the Ki is the equilibrium dissociation constant of an inhibitor or competing ligand from its target. Turning to `CC(C)(O)c1cn(-c2ccc(-c3cc(F)c(CO)c(S(C)(=O)=O)c3)cc2)c(C(C)(C)c2ccccc2F)n1`, the EC50 is 0.012 µM in series [1], 0.16 µM in series [2], 0.13 µM in [8] and 0.043 µM in series [9]. In addition, the Emax in [3] stood at 13%. Also, the values for the Efficacy in [4], in series [5] and in series [7] were 15%, 68% and 28%, respectively. Moreover, the inhibitory constant (Ki) in [6] was found to be 0.014 µM; in series [10], 0.081 µM.
As for `CC(C)(O)c1cn(-c2ccc(-c3cccc(S(C)(=O)=O)c3)cc2)c(C(C)(C)c2c(Cl)cccc2Cl)n1`, the concentration for a half-maximal effect (EC50) in series [1] worked out at 0.018 µM; in series [2], 0.17 µM; in series [8], 0.099 µM; in series [9] it was 0.38 µM. Further, in [3], the Emax was determined as 20%. Also, the Efficacy in series [4] stood at 42%; in series [5], 41%; in series [7] it was 32%. For the same compound, the inhibition constant (Ki) in series [6] amounted to 0.011 µM; in series [10], 0.016 µM. Further, the PB on Albumin is reported as 97.9%. For the same compound, the fraction unbound at 4 h, 1 µM in [11] (human alpha-1-acid glycoprotein, read-out: PB) is 0.004 to 0.01.
Turning to `CC(c1c(Cl)cccc1Cl)c1nc(C(C)(C)O)cn1-c1ccc(-c2cc(F)c(CO)c(S(C)(=O)=O)c2)cc1F` (stereo not given), the concentration for a half-maximal effect (EC50) in series [1] stood at 0.002 µM; in series [2], 0.025 µM; in series [8] it was 0.012 µM; in [9] it was 0.023 µM. Further, the Emax in series [3] is 18%. For the same compound, the Efficacy in [4] was determined as 9%; in series [5] it was 67%; in series [7], 17%. Also, the Ki was 0.013 µM in series [6] and 0.017 µM in [10].
As to `CC(C)(O)c1cn(-c2ccc(-c3cc(F)c(CO)c(S(C)(=O)=O)c3)cc2Cl)c(C(C)(C)c2c(Cl)cccc2Cl)n1`, the concentration giving a half-maximal response (EC50) came out at 0.002 µM in series [1], 0.027 µM in series [2], 0.008 µM in [8] and 0.005 µM in series [9]. Moreover, in series [3], the Emax came out at 6%. The figures for the Efficacy in series [4], in series [5] and in series [7] were 12%, 51% and 16%, respectively. In addition, the results for the inhibition constant (Ki) in [6] and in series [10] were 0.048 µM and 0.05 µM, respectively.
The half-life is the time in which the quantity being followed falls by half. As usually defined, the clearance is the rate of elimination divided by the concentration. Turning to `CC(O)c1ccc(-c2ccc(-n3cc(C(C)(C)O)nc3C(C)(C)c3ccccc3Cl)cc2)cc1S(C)(=O)=O` (stereo not given), the EC50 in series [1] came out at 0.021 µM; in series [2] it was 0.22 µM; in series [8], 0.12 µM; in [9], 0.87 µM. Further, the Emax in series [3] is 47%. In addition, the Efficacy in series [4] is 68%; in [5], 93%; in [7], 47%. This compound also had a half-life in [12] of 5.5 h. The results for the Ki in series [6] and in series [10] were 0.04 µM and 0.18 µM, respectively. The clearance in series [13] came out at 0.336 L/h/kg.
Regarding `CC(C)(O)c1cn(-c2ccc(-c3cc(F)c(CO)c(S(C)(=O)=O)c3)cc2F)c(C(C)(C)c2ccccc2Cl)n1`, the EC50 in series [1] came to 0.002 µM; in [2] it was 0.05 µM; in series [8], 0.057 µM; in [9], 0.046 µM. Also, the Emax in [3] stood at 25%. Further, the Efficacy in series [4] was 29%; in series [5], 79%; in series [7], 35%. Besides, the Ki in [6] amounted to 0.018 µM; in series [10], 0.009 µM.
Turning to `CC(C)(O)c1cn(-c2ccc(-c3ccc(CO)c(S(C)(=O)=O)c3)cc2)c(C(C)(C)c2ccccc2Cl)n1`, the EC50 was 0.012 µM in series [1], 0.17 µM in series [2], 0.11 µM in series [8] and 0.3 µM in [9]. Also, in series [3], the Emax was 46%. The results for the Efficacy in series [4], in series [5] and in [7] were 56%, 74% and 46%, respectively. Further, the Ki amounted to 0.013 µM in series [6] and 0.074 µM in series [10]. The PB at Albumin is on record as 96.1%; in series [11], 90.2%.
`CC(C)(O)c1cn(-c2ccc(-c3cc(F)c(CO)c(S(C)(=O)=O)c3)cc2F)c(C(C)(C)c2c(F)cccc2Cl)n1`: the EC50 is 0.001 µM in series [1], 0.02 µM in series [2], 0.011 µM in [8] and 0.041 µM in [9]. In [3], the Emax came out at 15%. The Efficacy in series [4] is 30%; in series [5], 86%; in series [7], 33%. Also, the Ki in series [6] stood at 0.014 µM; in series [10], 0.07 µM.
As to `CC(C)(O)c1cn(-c2ccc(-c3cc(F)c(CO)c(S(C)(=O)=O)c3)cc2)c(C(C)(C)c2c(Cl)cccc2Cl)n1`, the half-maximal effective concentration (EC50) in series [1] stood at 0.003 µM; in series [2], 0.042 µM; in series [8], 0.03 µM; in [9], 0.015 µM. In series [3], the Emax is 25%. Moreover, the values for the Efficacy in series [4], in [5] and in [7] were 23%, 72% and 43%, respectively. In addition, the inhibition constant (Ki) in [6] is 0.006 µM; in series [10] it was 0.038 µM.
Turning to `CC(C)(O)c1cn(-c2ccc(-c3cc(F)c(CO)c(S(C)(=O)=O)c3)cc2)c(Cc2c(Cl)cccc2Cl)n1`, the EC50 was 0.005 µM in [1], 0.14 µM in [2], 0.069 µM in series [8] and 0.042 µM in series [9]. The Emax in series [3] was 17%. Besides, the results for the Efficacy in [4], in series [5] and in series [7] were 43%, 54% and 51%, respectively. For the same compound, the Ki turned out to be 0.011 µM in series [6] and 0.075 µM in series [10].
As for `CC(C)(O)c1cn(-c2ccc(-c3cc(F)c(CO)c(S(C)(=O)=O)c3)cc2)c(C(C)(C)c2ccccc2Cl)n1`, the concentration giving a half-maximal response (EC50) in series [1] worked out at 0.008 µM; in series [2], 0.072 µM; in [8], 0.076 µM; in [9], 0.057 µM. Besides, the Emax in [3] was found to be 29%. The Efficacy was 43% in series [4], 83% in series [5] and 47% in series [7]. The half-life in series [12] was 5.6 h. The inhibition constant (Ki) in series [6] amounted to 0.01 µM; in series [10] it was 0.053 µM. The clearance in series [13] was found to be 0.504 L/h/kg. Further, the PB at Albumin is 95.5%; in series [11] it was 86.6%.

(Values after ChEMBL document CHEMBL3867488 (ACS Med Chem Lett, 2016).)
